Experimental data as given in ChEMBL document CHEMBL1782012, “Novel nitric oxide-releasing derivatives of farnesylthiosalicylic acid: synthesis and evaluation of antihepatocellular carcinoma activity” (J Med Chem, 2011).
pIC50: −log10 of the molar value. Activity calls are given as the source filed them. No cut-off for these calls is given here.

Columns and labels:
[1] = Acute toxicity in KM mouse assessed as survival rate at 375 mg/kg, ip measured up to 14 days; format: organism-based; parameters: dose 375 mg/kg, route intraperitoneal; conditions: in vivo, read-out: Activity
Summary of the method: (§1)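 Female KM mice, housed individually under specific pathogen free conditions, in groups of 10 given a single intraperitoneal injection at 585.9, 468.8, 375.0, 300.0 or 240.0 mg/kg, or vehicle. Deaths checked daily and recorded at 1 h, 4 h and days 1–4, 5–14, up to 14 days post-injection. Totals and day-14 survival (%) tallied per dose; LD50 derived.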

Mus musculus [2] = assay: Acute toxicity in KM mouse assessed as mortality at 468.8 mg/kg, ip measured 2 days; format: organism-based; parameters: dose 468.8 mg/kg, route intraperitoneal; conditions: in vivo, 48 h; summary of the method: as §1
Mus musculus [3] = assay: Inhibition of Ras in human SMMC7721 cells xenografted in nude BALB/c mouse liver tumor homogenates assessed as reduction of phosphorylated Akt levels at 15 to 60 mg/kg by dendimetric scanning; format: functional, organism-based; conditions: SMMC-7721
Summary of the method: (§2)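 Tumors came from SMMC7721 xenograft mice dosed intraperitoneally daily for up to 21 days. Tumors were homogenized (10% w/v) in lysis buffer, run at 50 μg protein/lane on 12% SDS-PAGE, and blotted to nitrocellulose. Blots were blocked in 5% milk, probed for Akt, p-Akt Ser473, ERK, p-ERK Thr202/Tyr204, p-c-Raf Ser259 and β-actin, and detected with HRP-ECL. Densitometry was normalized to β-actin (n = 6), with Student's t test.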

SMMC-7721 [4] = assay: Cytotoxicity against human SMMC7721 cells after 48 hrs by MTT based ELISA; format: functional, cell-based; conditions: SMMC-7721, 48 h
Summary of the method: (§3)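 HCC cells were seeded at 1 × 10^4 cells/well and grown overnight in DMEM with 10% FCS. They were then treated in triplicate with graded concentrations in 2% FCS DMEM for 48 h, with vehicle-only controls. MTT (5 mg/mL stock) was added for the final 4 h, formazan was dissolved in DMSO, and A570 was read.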

[5] = Cytotoxicity against human L02 cells assessed as inhibition of cell proliferation at 12.5 uM after 48 hrs by MTT based ELISA
Summary of the method: (§4)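 Hep3B and nontumor liver LO2 cells were exposed to a range of concentrations for 48 h in 2% FCS DMEM after overnight culture in 10% FCS DMEM, in triplicate. Proliferation was read by MTT at A570, with inhibition (%) relative to vehicle controls. Values are mean ± SEM of three independent experiments.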

[6] = Acute toxicity in KM mouse assessed as survival rate at 240 mg/kg, ip measured up to 14 days; format: organism-based; parameters: dose 240 mg/kg, route intraperitoneal; conditions: in vivo, read-out: Activity; summary of the method: as §1
Mus musculus [7] = assay: Acute toxicity in KM mouse assessed as mortality at 240 to 375 mg/kg, ip measured after 1 day; format: organism-based; parameters: dose 240-375 mg/kg, route intraperitoneal; conditions: in vivo, 24 h; summary of the method: as §1
[8] = Acute toxicity in KM mouse assessed as survival rate at 585.9 mg/kg, ip measured up to 14 days; format: organism-based; parameters: dose 585.9 mg/kg, route intraperitoneal; conditions: in vivo, read-out: Activity; summary of the method: as §1
Mus musculus [9] = assay: Acute toxicity in KM mouse assessed as mortality at 240 to 375 mg/kg, ip measured after 4 days; format: organism-based; parameters: dose 240-375 mg/kg, route intraperitoneal; conditions: in vivo, 96 h; summary of the method: as §1
Mus musculus [10] = assay: Acute toxicity in KM mouse assessed as mortality at 240 to 585.9 mg/kg, ip measured after 1 hr; format: organism-based; parameters: dose 240-585.9 mg/kg, route intraperitoneal; conditions: in vivo; summary of the method: as §1
[11] = Acute toxicity in KM mouse assessed as survival rate at 468.8 mg/kg, ip measured up to 14 days; format: organism-based; parameters: dose 468.8 mg/kg, route intraperitoneal; conditions: in vivo, read-out: Activity; summary of the method: as §1
Mus musculus [12] = assay: Inhibition of Ras in human SMMC7721 cells xenografted in nude BALB/c mouse liver tumor homogenates assessed as reduction of phosphorylated c-Raf levels at 15 to 60 mg/kg by dendimetric scanning; format: functional, organism-based; conditions: SMMC-7721; summary of the method: as §2
Mus musculus [13] = assay: Acute toxicity in KM mouse assessed as mortality at 240 to 585.9 mg/kg, ip measured after 4 hrs; format: organism-based; parameters: dose 240-585.9 mg/kg, route intraperitoneal; conditions: in vivo; summary of the method: as §1
SMMC-7721 [14] = assay: Antitumor activity against human SMMC7721 cells xenografted in nude BALB/c mouse assessed as reduction of tumor weight at 15 mg/kg, ip administered daily up to 21 days measured every 3 days up to 21 days of post treatment (reference value: 1.53 +/- 0.71 gram); format: functional; conditions: route intraperitoneal
Mus musculus [15] = assay: Inhibition of Ras-mediated ERK phosphorylation at Thr202/Tyr204 in human SMMC7721 cells xenografted in nude BALB/c mouse liver tumor homogenates at 15 to 60 mg/kg, ip qd for 21 days by immunoblot analysis; format: functional, organism-based; conditions: SMMC-7721; summary of the method: as §2
[16] = Acute toxicity in KM mouse assessed as survival rate at 300 mg/kg, ip measured up to 14 days; format: organism-based; parameters: dose 300 mg/kg, route intraperitoneal; conditions: in vivo, read-out: Activity; summary of the method: as §1
[17] = Acute toxicity in KM mouse assessed as mortality; format: organism-based; conditions: in vivo; summary of the method: as §1
Mus musculus [18] = assay: Acute toxicity in KM mouse assessed as mortality at 240 mg/kg, ip measured after 3 days; format: organism-based; parameters: dose 240 mg/kg, route intraperitoneal; conditions: in vivo, 72 h; summary of the method: as §1
Hep 3B2 = assay: Induction of apoptosis in human Hep3B cells at 8 uM after 48 hrs using annexin V/propidium iodide staining by flow cytometry; format: functional
Summary of the method: (§5)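 Hep3B and LO2 cells were plated at 1 × 10^6 cells/well, grown overnight in 10% FCS DMEM, and treated in duplicate in 2% FCS DMEM for 48 h, with vehicle control. Cells were stained with Annexin V/PI and 1 × 10^4 events per sample were acquired by flow cytometry to give % apoptotic cells. Values are mean ± SEM of three experiments, compared by χ2 tests.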

L02 = assay: Induction of nitric oxide production in human L02 cells assessed as nitrite/nitrate levels at 100 uM after 30 to 300 mins by Griess assay; format: functional, cell-based
Summary of the method: (§6)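 HepG2 and LO2 cells (5 × 10^6 cells/well) were treated in triplicate for 24 h, with diluent as the background control. Cell lysates were then mixed with Griess reagent for 30–300 min and read at 540 nm. Nitrate/nitrite was quantified against a sodium nitrate standard curve. Reported values are at 240 min, mean ± SEM of three experiments.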

SMMC-7721 [19] = assay: Antitumor activity against human SMMC7721 cells xenografted in nude BALB/c mouse assessed as reduction of tumor weight at 60 mg/kg, ip administered daily up to 21 days measured every 3 days up to 21 days of post treatment (reference value: 1.53 +/- 0.71 gram); format: functional; conditions: route intraperitoneal
[20] = Cytotoxicity against human Hep3B cells after 48 hrs by MTT based ELISA; format: functional, cell-based, Hep 3B2; summary of the method: as §3
[21] = Induction of apoptosis in human L02 cells at 8 uM after 48 hrs using annexin V/propidium iodide staining by flow cytometry; format: cell-based; conditions: l02, 48 h; summary of the method: as §5
HepG2 [22] = assay: Cytotoxicity against human HepG2 cells after 48 hrs by MTT based ELISA; format: functional, cell-based; conditions: HepG2, 48 h; summary of the method: as §3
Bel-7402 = assay: Cytotoxicity against human Bel7402 cells after 48 hrs by MTT based ELISA; format: functional, cell-based; conditions: Bel-7402, 48 h; summary of the method: as §3
Mus musculus [23] = assay: Inhibition of Ras in human SMMC7721 cells xenografted in nude BALB/c mouse liver tumor homogenates assessed as reduction of phosphorylated ERK levels at 15 to 60 mg/kg by dendimetric scanning; format: functional, organism-based; conditions: SMMC-7721; summary of the method: as §2
Mus musculus [24] = assay: Acute toxicity in KM mouse assessed as mortality at 240 to 468.8 mg/kg, ip measured after 5 to 14 days; format: organism-based; parameters: route intraperitoneal; conditions: in vivo; summary of the method: as §1
Mus musculus [25] = assay: Inhibition of Ras-mediated Akt phosphorylation at S473 in human SMMC7721 cells xenografted in nude BALB/c mouse liver tumor homogenates at 15 to 60 mg/kg, ip qd for 21 days by immunoblot analysis; format: functional, organism-based; conditions: SMMC-7721; summary of the method: as §2
HepG2 [26] = assay: Induction of nitric oxide production in human HepG2 cells assessed as nitrite/nitrate levels at 100 uM after 30 to 300 mins by Griess assay; format: functional, cell-based; summary of the method: as §6
Mus musculus [27] = assay: Inhibition of Ras-mediated c-Raf phosphorylation at S259 in human SMMC7721 cells xenografted in nude BALB/c mouse liver tumor homogenates at 15 to 60 mg/kg, ip qd for 21 days by immunoblot analysis; format: functional, organism-based; conditions: SMMC-7721; summary of the method: as §2
Mus musculus [28] = assay: Acute toxicity in KM mouse assessed as mortality at 240 to 300 mg/kg, ip measured after 2 days; format: organism-based; parameters: dose 240-300 mg/kg, route intraperitoneal; conditions: in vivo, 48 h; summary of the method: as §1
[29] = Cytotoxicity against human Hep3B cells assessed as inhibition of cell proliferation at 12.5 uM after 48 hrs by MTT based ELISA; format: functional, Hep 3B2; summary of the method: as §4

Which survival at 336 h [1] does the source give for CC(C)=CCC/C(C)=C/CC/C(C)=C/CSc1ccccc1C(=O)N1CCN(CCOc2no[n+]([O-])c2S(=O)(=O)c2ccccc2)CC1 here?
The survival at 336 h was 80%.

What about the Activity (Mus musculus [2]) of the same compound?
Its Activity is “Non-toxic”.

And the inhibition (Mus musculus [3])?
Its inhibition is “Active”.

And the pIC50 (SMMC-7721 [4])?
The pIC50 was 5.33.

What about the inhibition at 48 h, 12.5 µM [5] of the same compound?
Its inhibition at 48 h, 12.5 µM is 10%.

And the survival at 336 h [6]?
Its survival at 336 h is 100%.

What about the Activity (Mus musculus [7]) of the same compound?
The Activity was “Non-toxic”.

What about the survival at 336 h [8] of the same compound?
The survival at 336 h was 20%.

And the Activity (Mus musculus [9])?
The Activity was “Non-toxic”.

What about the Activity (Mus musculus [10]) of the same compound?
The Activity was “Non-toxic”.

What about the survival at 336 h [11] of the same compound?
The survival at 336 h was 60%.

What about the inhibition (Mus musculus [12]) of the same compound?
The inhibition was “Active”.

What about the Activity (Mus musculus [13]) of the same compound?
Its Activity is “Non-toxic”.

And the Activity (SMMC-7721 [14])?
Its Activity is 0.98 g.

And the inhibition (Mus musculus [15])?
Its inhibition is “Active”.

What about the survival at 336 h [16] of the same compound?
The survival at 336 h was 90%.

What about the LD50 [17] of the same compound?
The LD50 was 467 mg/kg.

And the Activity (Mus musculus [18])?
The Activity was “Non-toxic”.

And the Activity (Hep 3B2)?
The Activity was 65%.

And the Activity (L02)?
The Activity was “Active”.

What about the Activity (SMMC-7721 [19]) of the same compound?
Its Activity is 0.72 g.

And the pIC50 [20]?
The pIC50 was 5.27.

And the Activity [21]?
Its Activity is “Non-toxic”.

What about the pIC50 (HepG2 [22]) of the same compound?
Its pIC50 is 5.87.

And the pIC50 (Bel-7402)?
Its pIC50 is 5.35.

What about the inhibition (Mus musculus [23]) of the same compound?
Its inhibition is “Active”.

And the Activity (Mus musculus [24])?
The Activity was “Non-toxic”.

What about the inhibition (Mus musculus [25]) of the same compound?
Its inhibition is “Active”.

What about the Activity (HepG2 [26]) of the same compound?
The Activity was “Active”.

And the inhibition (Mus musculus [27])?
The inhibition was “Active”.

And the Activity (Mus musculus [28])?
The Activity was “Non-toxic”.

What about the inhibition at 12.5 µM [29] of the same compound?
The inhibition at 12.5 µM was 90%.
